The test system of test [1] is Staphylococcus aureus. Kind of test: Antibacterial activity against aminoglycoside-susceptible Staphylococcus aureus ATCC 25923 after 12 to 18 hrs. Type of test: functional. An outline of the steps: (§1)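 Broth microdilution. Bacterial suspension adjusted with broth to absorbance 0.08–0.1 at 625 nm, diluted further in broth, and mixed in wells with 2-fold serial dilutions of compound. Plates incubated at 35°C for 12–18 h. MIC is the lowest concentration inhibiting growth; each determination repeated at least three times.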

The test system of test [2] is Escherichia coli. Put plainly: Antibacterial activity against aminoglycoside-susceptible Escherichia coli TG1 after 12 to 18 hrs. Type of test: functional. An outline of the steps:
as §1

Test [3] has as its system Enterococcus. Put plainly: Ratio of kcat to Km of Enterococcus APH(3')-3a.
The subject of test [4] is Escherichia coli. Put plainly: Antibacterial activity against Escherichia coli TG1 pSF815 plasmid encoded for AAC(6')/APH(2') after 12 to 18 hrs. Type of test: functional. The essentials: as §1
Test [5] concerns Escherichia coli. Kind of test: Antibacterial activity against Escherichia coli TG1 pET28a plasmid encoded for APH(3')-3a after 12 to 18 hrs. Type of test: functional. An outline of the steps: as §1
Test [6] concerns Enterococcus. Kind of test: Activity of Enterococcus APH(3')-3a.
Test [7] concerns Escherichia coli. Kind of test: Antibacterial activity against aminoglycoside-susceptible Escherichia coli ATCC 25922 after 12 to 18 hrs. Type of test: functional. The essentials: as §1
In test [8] the test system is Escherichia coli. Put plainly: Antibacterial activity against Escherichia coli TG1 pTZ19U-3 plasmid encoded for APH(3')-1 after 12 to 18 hrs. Type of test: functional. An outline of the steps: as §1

≈ marks a conversion by molar mass, not a printed value.

As usually defined, the MIC is the lowest concentration found to suppress growth. A high value points to a less susceptible organism. As usually defined, the Km is the substrate concentration at which the rate is half of its maximum. In general, Vmax refers to the top rate of the reaction or transport when substrate is in excess. A word on the kcat: it is the number of substrate molecules converted per active site and unit of time at saturation. Take `NC[C@@H]1O[C@H](O[C@H]2[C@@H](O)[C@H](O[C@@H]3[C@@H](O)[C@H](N)C[C@H](N)[C@H]3O[C@H]3O[C@H](CN)[C@@H](O)[C@H](O)[C@H]3N)O[C@@H]2CNC(=O)CCC(=O)O)[C@H](N)[C@@H](O)[C@@H]1O`: the MIC in test [1] is 8 µg/mL (≈ 11.2 µM); in test [2] it was 32 µg/mL (≈ 44.8 µM); in test [4] it was 64 µg/mL (≈ 89.7 µM); in test [5], 250 µg/mL (≈ 350 µM); in test [7] it was 64 µg/mL (≈ 89.7 µM); in test [8], at least 2000 µg/mL. Also, in test [3], the kcat/Km turned out to be 0.81 ×10⁴ /M/s. Further, in test [6], the Km amounted to 53 µM. Further, the Vmax in test [6] was found to be 0.86 µmol/min/mg. In addition, the kcat in test [6] is 0.43 s⁻¹.

For the molecule `C[C@@H](N)C(=O)NC[C@H]1O[C@@H](O[C@@H]2[C@@H](O)[C@H](N)C[C@H](N)[C@H]2O[C@H]2O[C@H](CN)[C@@H](O)[C@H](O)[C@H]2N)[C@H](O)[C@@H]1O[C@H]1O[C@@H](CN)[C@@H](O)[C@H](O)[C@H]1N`, the MIC in test [1] was 1 µg/mL (≈ 1.46 µM); in test [2], 16 µg/mL (≈ 23.4 µM); in test [4], 16 µg/mL (≈ 23.4 µM); in test [5], 64 µg/mL (≈ 93.5 µM); in test [7], 16 µg/mL (≈ 23.4 µM); in test [8], at least 2000 µg/mL. Besides, the kcat/Km in test [3] came out at 0.65 ×10⁴ /M/s. In addition, the Km in test [6] amounted to 63 µM. Further, the Vmax in test [6] came out at 0.82 µmol/min/mg. In addition, the kcat in test [6] amounted to 0.41 s⁻¹.

In the case of `NC[C@@H]1O[C@H](O[C@H]2[C@@H](O)[C@H](O[C@@H]3[C@@H](O)[C@H](N)C[C@H](N)[C@H]3O[C@H]3O[C@H](CN)[C@@H](O)[C@H](O)[C@H]3N)O[C@@H]2CNC(=O)c2cc(-c3ccccc3)nc3ccccc23)[C@H](N)[C@@H](O)[C@@H]1O`, the MIC in test [1] is 4 µg/mL (≈ 4.73 µM); in test [2] it was 8 µg/mL (≈ 9.47 µM); in test [4], 16 µg/mL (≈ 18.9 µM); in test [5], 32 µg/mL (≈ 37.9 µM); in test [7], 8 µg/mL (≈ 9.47 µM); in test [8], at least 2000 µg/mL. The kcat/Km in test [3] amounted to 0.048 ×10⁴ /M/s. Besides, the Km in test [6] worked out at 400 µM. In addition, the Vmax in test [6] turned out to be 0.38 µmol/min/mg. Moreover, the kcat in test [6] was 0.19 s⁻¹.

On to `NC[C@@H]1O[C@H](O[C@H]2[C@@H](O)[C@H](O[C@@H]3[C@@H](O)[C@H](N)C[C@H](N)[C@H]3O[C@H]3O[C@H](CN)[C@@H](O)[C@H](O)[C@H]3N)O[C@@H]2CNC(=O)[C@@H](N)Cc2c[nH]c3ccccc23)[C@H](N)[C@@H](O)[C@@H]1O`, for which the MIC was 2 µg/mL (≈ 2.5 µM) in test [1]; 8 µg/mL (≈ 10 µM) in test [2]; 16 µg/mL (≈ 20 µM) in test [4]; 64 µg/mL (≈ 80 µM) in test [5]; 16 µg/mL (≈ 20 µM) in test [7]; at least 2000 µg/mL in test [8]. In addition, the kcat/Km in test [3] was 0.1 ×10⁴ /M/s. Besides, the Km in test [6] amounted to 322 µM. Also, the maximal velocity (Vmax) in test [6] is 0.57 µmol/min/mg. Also, the kcat in test [6] came out at 0.29 s⁻¹.

For `CN(C)Cc1cn(C[C@H]2O[C@@H](O[C@@H]3[C@@H](O)[C@H](N)C[C@H](N)[C@H]3O[C@H]3O[C@H](CN)[C@@H](O)[C@H](O)[C@H]3N)[C@H](O)[C@@H]2O[C@H]2O[C@@H](CN)[C@@H](O)[C@H](O)[C@H]2N)nn1`, the minimum inhibitory concentration (MIC) in test [1] was 2 µg/mL (≈ 2.77 µM); in test [2] it was 8 µg/mL (≈ 11.1 µM); in test [4], 16 µg/mL (≈ 22.1 µM); in test [5] it was 64 µg/mL (≈ 88.5 µM); in test [7], 8 µg/mL (≈ 11.1 µM); in test [8], at least 2000 µg/mL. Besides, in test [3], the kcat/Km was 0.28 ×10⁴ /M/s. In test [6], the Km was 120 µM. For the same molecule, the Vmax in test [6] came to 0.65 µmol/min/mg. In addition, the kcat in test [6] was 0.33 s⁻¹.

Regarding `NCc1cn(C[C@H]2O[C@@H](O[C@@H]3[C@@H](O)[C@H](N)C[C@H](N)[C@H]3O[C@H]3O[C@H](CN)[C@@H](O)[C@H](O)[C@H]3N)[C@H](O)[C@@H]2O[C@H]2O[C@@H](CN)[C@@H](O)[C@H](O)[C@H]2N)nn1`, the MIC in test [1] was found to be 1 µg/mL (≈ 1.44 µM); in test [2], 16 µg/mL (≈ 23 µM); in test [4], 16 µg/mL (≈ 23 µM); in test [5] it was 64 µg/mL (≈ 92.1 µM); in test [7], 8 µg/mL (≈ 11.5 µM); in test [8], 1000 µg/mL (≈ 1440 µM). Moreover, the kcat/Km in test [3] is 0.3 ×10⁴ /M/s. In addition, the Km in test [6] was 111 µM. Moreover, in test [6], the maximum rate (Vmax) is 0.68 µmol/min/mg. Moreover, the kcat in test [6] stood at 0.34 s⁻¹.

Turning to `NC[C@@H]1O[C@H](O[C@H]2[C@@H](O)[C@H](O[C@@H]3[C@@H](O)[C@H](N)C[C@H](N)[C@H]3O[C@H]3O[C@H](CN)[C@@H](O)[C@H](O)[C@H]3N)O[C@@H]2Cn2cc(CNC(=O)c3cc(-c4ccccc4)nc4ccccc34)nn2)[C@H](N)[C@@H](O)[C@@H]1O`, the MIC amounted to 8 µg/mL (≈ 8.64 µM) in test [1]; 8 µg/mL (≈ 8.64 µM) in test [2]; 32 µg/mL (≈ 34.6 µM) in test [4]; 16 µg/mL (≈ 17.3 µM) in test [5]; 32 µg/mL (≈ 34.6 µM) in test [7]; 500 µg/mL (≈ 540 µM) in test [8]. Besides, the kcat/Km in test [3] turned out to be 0.037 ×10⁴ /M/s. The Km in test [6] came out at 410 µM. Also, the Vmax in test [6] worked out at 0.3 µmol/min/mg. In test [6], the kcat amounted to 0.15 s⁻¹.

Consider `NC[C@@H]1O[C@H](O[C@H]2[C@@H](O)[C@H](O[C@@H]3[C@@H](O)[C@H](N)C[C@H](N)[C@H]3O[C@H]3O[C@H](CN)[C@@H](O)[C@H](O)[C@H]3N)O[C@@H]2CNC(=O)[C@H]2CCCN2)[C@H](N)[C@@H](O)[C@@H]1O`, for which the minimal inhibitory concentration (MIC) in test [1] is 0.5 µg/mL (≈ 0.703 µM); in test [2], 8 µg/mL (≈ 11.3 µM); in test [4] it was 16 µg/mL (≈ 22.5 µM); in test [5], 64 µg/mL (≈ 90 µM); in test [7], 8 µg/mL (≈ 11.3 µM); in test [8], at least 2000 µg/mL. Besides, in test [3], the kcat/Km was found to be 0.51 ×10⁴ /M/s. In addition, the Km in test [6] stood at 70 µM. Further, in test [6], the Vmax was determined as 0.72 µmol/min/mg. Also, the catalytic constant (kcat) in test [6] stood at 0.36 s⁻¹.

For the molecule `NC[C@@H]1O[C@H](O[C@H]2[C@@H](O)[C@H](O[C@@H]3[C@@H](O)[C@H](N)C[C@H](N)[C@H]3O[C@H]3O[C@H](CN)[C@@H](O)[C@H](O)[C@H]3N)O[C@@H]2CNC(=O)[C@@H](N)CO)[C@H](N)[C@@H](O)[C@@H]1O`, the MIC was 1 µg/mL (≈ 1.43 µM) in test [1]; 8 µg/mL (≈ 11.4 µM) in test [2]; 16 µg/mL (≈ 22.8 µM) in test [4]; 32 µg/mL (≈ 45.7 µM) in test [5]; 8 µg/mL (≈ 11.4 µM) in test [7]; at least 2000 µg/mL in test [8]. For the same molecule, the kcat/Km in test [3] was 1.2 ×10⁴ /M/s. In addition, in test [6], the Km was 42 µM. Further, the Vmax in test [6] came to 1.01 µmol/min/mg. The kcat in test [6] was found to be 0.51 s⁻¹.

As to `NC[C@@H]1O[C@H](O[C@H]2[C@@H](O)[C@H](O[C@@H]3[C@@H](O)[C@H](N)C[C@H](N)[C@H]3O[C@H]3O[C@H](CN)[C@@H](O)[C@H](O)[C@H]3N)O[C@@H]2CNC(=O)[C@H](N)CO)[C@H](N)[C@@H](O)[C@@H]1O`, the MIC was 1 µg/mL (≈ 1.43 µM) in test [1]; 8 µg/mL (≈ 11.4 µM) in test [2]; 16 µg/mL (≈ 22.8 µM) in test [4]; 64 µg/mL (≈ 91.3 µM) in test [5]; 8 µg/mL (≈ 11.4 µM) in test [7]; at least 2000 µg/mL in test [8]. In test [3], the kcat/Km came out at 0.82 ×10⁴ /M/s. In addition, the Km in test [6] is 57 µM. Also, the Vmax in test [6] stood at 0.93 µmol/min/mg. Also, the kcat in test [6] was 0.47 s⁻¹.

These data come from ChEMBL document CHEMBL1140232, “Surprising alteration of antibacterial activity of 5"-modified neomycin against resistant bacteria” (2008).
